Values after ≈ are worked out from the molar mass of the structure shown. Active and inactive are the calls of the source. The rule behind the calls is not given here.
Assays:
Pseudomonas aeruginosa = assay: Antimicrobial activity against Pseudomonas aeruginosa after 18 to 24 hrs in aerobic condition by two-fold serial dilutions method; format: functional
Method in brief: (§1)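 Colonies grown overnight (~16 h) in Mueller-Hinton broth at 37 °C, 200 rpm, diluted 1/100 and grown to log phase (OD600 ~0.6), then diluted to ~10^5 bacteria/mL. Exposed to 0 to 500 µM in 1:2 series (0.2% DMSO final control), aerobic, 37 °C, 18–24 h. OD600 read; MIC = lowest concentration without visible growth; n = 3.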

Bacillus subtilis [1] = assay: Antimicrobial activity against Bacillus subtilis after 18 to 24 hrs in aerobic condition by two-fold serial dilutions method; format: functional; method in brief: as §1
Bacillus subtilis [2] = assay: Antimicrobial activity against Nisin-resistant Bacillus subtilis after 18 to 24 hrs in aerobic condition by two-fold serial dilutions method; format: functional
Method in brief: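 Strains grown on LB at 37 °C aerobically, then in Mueller-Hinton broth overnight at 200 rpm and brought to log phase (OD600 ~0.6). About 10^5 bacteria/mL exposed to two-fold serial dilutions 0–500 µM, DMSO 0.2% final as control. Aerobic incubation at 37 °C for 18–24 h; OD600 read; MIC = lowest concentration inhibiting visible growth. n = 3.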

Enterococcus faecalis = assay: Antimicrobial activity against Enterococcus faecalis after 18 to 24 hrs in anaerobic condition by two-fold serial dilutions method; format: functional
Method in brief: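 BHI preculture at 37 °C brought to log phase (OD600 ~0.6), then ~10^5 bacteria/mL exposed to 0 to 500 µM (1:2 dilutions, 0.2% DMSO final control). Anaerobic conditions from a gas-pack system, 37 °C, 18–24 h. OD600 read; MIC = lowest concentration with no visible growth; n = 3.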

Lactococcus lactis [3] = assay: Antimicrobial activity against Lactococcus lactis after 18 to 24 hrs in aerobic condition by two-fold serial dilutions method; format: functional; method in brief: as §1
Cutibacterium acnes [4] = assay: Antimicrobial activity against Propionibacterium acnes after 18 to 24 hrs in aerobic condition by two-fold serial dilutions method; format: functional
Acinetobacter baumannii = assay: Antimicrobial activity against Acinetobacter baumannii after 18 to 24 hrs in aerobic condition by two-fold serial dilutions method; format: functional; method in brief: as §1
Escherichia coli [5] = assay: Antimicrobial activity against Escherichia coli after 18 to 24 hrs in aerobic condition by two-fold serial dilutions method; format: functional; method in brief: as §1
Helicobacter pylori = assay: Antimicrobial activity against Helicobacter pylori after 18 to 24 hrs in anaerobic condition by two-fold serial dilutions method; format: functional
Method in brief: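 Mueller-Hinton broth preculture grown to log phase (OD600 ~0.6), diluted to ~10^5 bacteria/mL. Serial 1:2 dilutions 0 to 500 µM, 0.2% DMSO final control. Incubated at 37 °C for 18–24 h under anaerobic conditions from a gas-pack system; OD600 read; MIC = lowest concentration without visible growth; triplicate.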

Klebsiella variicola [6] = assay: Antimicrobial activity against Klebsiella variicola after 18 to 24 hrs in aerobic condition by two-fold serial dilutions method; format: functional; method in brief: as §1
[7] = system: Mycolicibacterium smegmatis; assay: Antimicrobial activity against Mycobacterium smegmatis after 18 to 24 hrs in anaerobic condition by two-fold serial dilutions method; format: functional
Candida albicans = assay: Antifungal activity against Candida albicans after 2 to 5 days by two-fold serial dilutions method; format: functional
Fusarium verticillioides = assay: Antifungal activity against Fusarium verticillioides after 2 to 5 days by two-fold serial dilutions method; format: functional
Method in brief: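 Broth two-fold serial dilution MIC, 0 to 500 µM (1:2 steps), from 200 mM DMSO stocks; 0.2% DMSO final as vehicle control. Inoculum about 10^5 cells/mL. Strains maintained on potato dextrose agar and in RPMI medium. Plates held at room temperature for 2 to 5 days, OD600 read; MIC = lowest concentration preventing visible growth; independent triplicate.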

[8] = Therapeutic index, ratio of IC50 for human IMR90 cells to MIC for Clostridium perfringens; format: toxicity; details: read-out: TI
Method in brief: (§2)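 IC50 measured on confluent normal human BEAS-2B or IMR-90 cells (DMEM, 10% FCS) after 48 h exposure with DMSO 0.2% as control. Resazurin read after 4 h (ex 530/em 590 nm), normalised to DMSO-treated cells. Index obtained by comparing this IC50 with the bacterial MIC.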

Staphylococcus aureus = assay: Bactericidal activity against methicillin-resistant Staphylococcus aureus in aerobic condition; format: functional, organism-based
Arthrobacter gandavensis = assay: Bactericidal activity against Arthrobacter gandavensis in aerobic condition; format: functional, organism-based
Method in brief: (§3)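 From the MIC plates, 10 µL from each well without growth was streaked onto agar suited to the organism and incubated under that organism's growth conditions. Colonies were then counted; MBC = lowest concentration allowing ≤1 colony, i.e. killing 99.9% of bacteria.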

Clostridium botulinum = assay: Bactericidal activity against Clostridium botulinum in anaerobic condition; format: functional, organism-based
Clostridioides difficile = assay: Bactericidal activity against Clostridium difficile in anaerobic condition; format: functional, organism-based; method in brief: as §3
Lactococcus lactis [9] = assay: Bactericidal activity against Lactococcus lactis in aerobic condition; format: functional, organism-based; method in brief: as §3
Cutibacterium acnes [10] = assay: Bactericidal activity against Propionibacterium acnes in aerobic condition; format: functional, organism-based; method in brief: as §3
Citrobacter rodentium = assay: Bactericidal activity against Citrobacter rodentium in aerobic condition; format: functional, organism-based; method in brief: as §3
Escherichia coli [11] = assay: Bactericidal activity against Escherichia coli in aerobic condition; format: functional, organism-based; method in brief: as §3
Klebsiella variicola [12] = assay: Bactericidal activity against Klebsiella variicola in aerobic condition; format: functional, organism-based; method in brief: as §3
Aspergillus niger = assay: Fungicidal activity against Aspergillus niger after 48 hrs; format: functional, organism-based
Method in brief: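 A. niger in RPMI medium, two-fold serial dilutions 0–500 µM (0.2% DMSO final). Incubation at 35 °C for 48 h; OD600 read, MIC as the lowest concentration with no visible growth. Killing concentration determined by streaking 10 µL from no-growth wells on agar, where ≤1 colony grew. Triplicate.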

[13] = Therapeutic index, ratio of IC50 for human BEAS2B cells to MIC for methicillin-resistant Staphylococcus aureus; format: toxicity; details: read-out: TI; method in brief: as §2

| SMILES | MIC (Pseudomonas aeruginosa) | MIC (Bacillus subtilis [1]) | MIC (Bacillus subtilis [2]) | MIC (Enterococcus faecalis) | MIC (Lactococcus lactis [3]) | MIC (Cutibacterium acnes [4]) | MIC (Acinetobacter baumannii) | MIC (Escherichia coli [5]) | MIC (Helicobacter pylori) | MIC (Klebsiella variicola [6]) | MIC [7] | MIC (Candida albicans) | MIC (Fusarium verticillioides) | Activity (Staphylococcus aureus) | Activity (Arthrobacter gandavensis) | Activity (Clostridium botulinum) | Activity (Clostridioides difficile) | Activity (Lactococcus lactis [9]) | Activity (Cutibacterium acnes [10]) | Activity (Citrobacter rodentium) | further results |
| --- | --- | --- | --- | --- | --- | --- | --- | --- | --- | --- | --- | --- | --- | --- | --- | --- | --- | --- | --- | --- | --- |
| O=C1/C(=C/c2ccccc2)Oc2cc(O)cc(O)c21 | > 500 µM | 62.5 to 125 µM (≈ 15.9 to 31.8 µg/mL) | 31.2 µM (≈ 7.95 µg/mL) | 15.6 µM (≈ 3.97 µg/mL) | 15.6 µM (≈ 3.97 µg/mL) | 31.2 µM (≈ 7.95 µg/mL) | > 500 µM | > 500 µM | 15.6 µM (≈ 3.97 µg/mL) | > 500 µM | > 500 µM | > 500 µM | > 500 µM | Active | Active | Active | Active | Active | Active | Active | selectivity ratio [8]: 32; Activity (Escherichia coli [11]): Active; Activity (Klebsiella variicola [12]): Active; Activity (Aspergillus niger): Active |
| COc1cc(/C=C2\Oc3cc(O)cc(O)c3C2=O)ccc1OCc1ccccc1 | > 500 µM | 7.8 µM (≈ 3.05 µg/mL) | 3.9 µM (≈ 1.52 µg/mL) | 15.6 to 31.2 µM (≈ 6.09 to 12.2 µg/mL) | 31.2 µM (≈ 12.2 µg/mL) | 31.2 µM (≈ 12.2 µg/mL) | > 500 µM | > 500 µM | 15.6 µM (≈ 6.09 µg/mL) | > 500 µM | > 500 µM | 125 µM (≈ 48.8 µg/mL) | > 500 µM | Active | Active | Active | Active | Active | Active | Active | Activity (Escherichia coli [11]): Active; Activity (Klebsiella variicola [12]): Active; Activity (Aspergillus niger): Active |
| O=C1/C(=C/c2ccc(F)cc2)Oc2cc(O)cc(O)c21 | > 500 µM | 62.5 µM (≈ 17 µg/mL) | 31.2 µM (≈ 8.51 µg/mL) | 125 to 250 µM (≈ 34 to 68.1 µg/mL) | 15.6 µM (≈ 4.25 µg/mL) | 31.2 µM (≈ 8.51 µg/mL) | > 500 µM | > 500 µM | > 500 µM | > 500 µM | > 500 µM | > 500 µM | > 500 µM | Active | Active | Active | Active | Active | Active | Active | Activity (Escherichia coli [11]): Active; Activity (Klebsiella variicola [12]): Active; Activity (Aspergillus niger): Active; selectivity ratio [13]: 76 |

From ChEMBL document CHEMBL4400513, “Aurone derivatives as promising antibacterial agents against resistant Gram-positive pathogens” (Eur J Med Chem, 2019)
